Source: ChEMBL document CHEMBL4000256, “Light-Regulated NO Release as a Novel Strategy To Overcome Doxorubicin Multidrug Resistance” (ACS Med Chem Lett, 2017)
Calls of active or inactive are those of the source. The rule behind the calls is not given here.

How the values were obtained:
M14 [1] = experiment: Dark toxicity in human M14 cells assessed as increase in nitrite levels at 5 uM measured after 20 mins by Griess reagent based spectrophotometric method; type: cell-based; conditions: m14, 20 min
M14 [2] = experiment: Dark toxicity in human M14 cells assessed as increase in LDH release at 5 uM measured after 20 mins by spectrophotometric method; type: cell-based; conditions: m14, 20 min
Procedure, shortened: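 Cells (M14 melanoma, human fibroblasts or rat H9c2 cardiomyocytes) kept 20 min at room temperature in PBS in the dark, with 5 μM compound, given alone or with equimolar 5 μM doxorubicin. Cytotoxicity read as extracellular LDH release. Triplicate measurements, n = 3.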

Fibroblast [3] = experiment: Cytotoxicity against 7 mW/cm'2 irradiated human fibroblasts at 5 uM measured after 20 mins by spectrophotometric method; type: cell-based
Procedure, shortened: (§1)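 Human fibroblasts or rat H9c2 cardiomyocytes kept 20 min at room temperature in PBS, either in the dark or irradiated at λexc 400 nm, 7 mW/cm2, with or without 5 μM test agent. Cytotoxicity measured in triplicate; means ± SD, n = 3.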

H9c2 [4] = experiment: Cytotoxicity against 7 mW/cm'2 irradiated rat H9c2 cells at 5 uM measured after 20 mins by spectrophotometric method; type: cell-based; conditions: h9c2, 20 min; procedure, shortened: as §1
H9c2 [5] = experiment: Dark toxicity against rat H9c2 cells at 5 uM measured after 20 mins by spectrophotometric method; type: cell-based; conditions: h9c2, 20 min; procedure, shortened: as §1
M14 [6] = experiment: Cytotoxicity against 7 mW/cm'2 irradiated human M14 cells assessed as increase in LDH release at 5 uM measured after 20 mins by spectrophotometric method; type: functional, cell-based
Procedure, shortened: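 Cells (M14 melanoma, human fibroblasts or rat H9c2 cardiomyocytes) kept 20 min at room temperature in PBS under 400 nm light (7 mW/cm2), alone or with 5 μM compound, given alone or with equimolar 5 μM doxorubicin. Damage read as extracellular LDH release. Triplicate measurements, n = 3.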

Fibroblast [7] = experiment: Dark toxicity against human fibroblasts at 5 uM measured after 20 mins by spectrophotometric method; type: cell-based; procedure, shortened: as §1
Bos taurus = species on record: Bos taurus; experiment: Binding affinity to calf thymus duplex DNA by fluorescence spectroscopic method

## COc1cccc2c1C(=O)c1c(O)c3c(c(O)c1C2=O)C[C@@](O)(C(=O)CO)C[C@@H]3O[C@H]1C[C@H](N)[C@H](O)[C@H](C)O1.Cl [DOXORUBICIN HYDROCHLORIDE]
M14 [1]
  Activity: Non-Toxic
M14 [2]
  Activity: Non-Toxic
Fibroblast [3]
  Activity: Toxic
H9c2 [4]
  Activity: Toxic
H9c2 [5]
  Activity: Toxic
M14 [6]
  Activity: inactive
Fibroblast [7]
  Activity: Toxic
Bos taurus
  K: 630000 M⁻¹
